# Assay results published in ChEMBL document CHEMBL4359903, “1,2,4-Oxadiazole derivatives targeting EGFR and c-Met degradation in TKI resistant NSCLC” (Eur J Med Chem, 2019).
# Active and inactive are the calls of the source. The rule behind the calls is not given here.
# Assays:
# [1] = test system: MDA-MB-231; assay: Antiproliferative activity against human MDA-MB-231 cells assessed as reduction in cell viability incubated for 72 hrs by MTT assay; type: functional, cell-based; conditions: MDA-MB-231, 72 h
# Outline: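 MTT viability assay after 72 h of drug exposure. Cells seeded at 5000 per well in 10% FBS and left overnight, then treated in 5% FBS. MTT added for 1 h, dye dissolved in DMSO, absorbance read at 570 nm. Viability given relative to vehicle-treated cells.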
# [2] = target: Epidermal growth factor receptor (Homo sapiens) (UniProt P00533); assay: Induction of EGFR degradation in human MDA-MB-231 cells assessed as reduction in EGFR expression incubated for 48 hrs by immunoblot analysis; type: cell-based
# Epidermal growth factor receptor (Homo sapiens), sequence (P00533 whole entry): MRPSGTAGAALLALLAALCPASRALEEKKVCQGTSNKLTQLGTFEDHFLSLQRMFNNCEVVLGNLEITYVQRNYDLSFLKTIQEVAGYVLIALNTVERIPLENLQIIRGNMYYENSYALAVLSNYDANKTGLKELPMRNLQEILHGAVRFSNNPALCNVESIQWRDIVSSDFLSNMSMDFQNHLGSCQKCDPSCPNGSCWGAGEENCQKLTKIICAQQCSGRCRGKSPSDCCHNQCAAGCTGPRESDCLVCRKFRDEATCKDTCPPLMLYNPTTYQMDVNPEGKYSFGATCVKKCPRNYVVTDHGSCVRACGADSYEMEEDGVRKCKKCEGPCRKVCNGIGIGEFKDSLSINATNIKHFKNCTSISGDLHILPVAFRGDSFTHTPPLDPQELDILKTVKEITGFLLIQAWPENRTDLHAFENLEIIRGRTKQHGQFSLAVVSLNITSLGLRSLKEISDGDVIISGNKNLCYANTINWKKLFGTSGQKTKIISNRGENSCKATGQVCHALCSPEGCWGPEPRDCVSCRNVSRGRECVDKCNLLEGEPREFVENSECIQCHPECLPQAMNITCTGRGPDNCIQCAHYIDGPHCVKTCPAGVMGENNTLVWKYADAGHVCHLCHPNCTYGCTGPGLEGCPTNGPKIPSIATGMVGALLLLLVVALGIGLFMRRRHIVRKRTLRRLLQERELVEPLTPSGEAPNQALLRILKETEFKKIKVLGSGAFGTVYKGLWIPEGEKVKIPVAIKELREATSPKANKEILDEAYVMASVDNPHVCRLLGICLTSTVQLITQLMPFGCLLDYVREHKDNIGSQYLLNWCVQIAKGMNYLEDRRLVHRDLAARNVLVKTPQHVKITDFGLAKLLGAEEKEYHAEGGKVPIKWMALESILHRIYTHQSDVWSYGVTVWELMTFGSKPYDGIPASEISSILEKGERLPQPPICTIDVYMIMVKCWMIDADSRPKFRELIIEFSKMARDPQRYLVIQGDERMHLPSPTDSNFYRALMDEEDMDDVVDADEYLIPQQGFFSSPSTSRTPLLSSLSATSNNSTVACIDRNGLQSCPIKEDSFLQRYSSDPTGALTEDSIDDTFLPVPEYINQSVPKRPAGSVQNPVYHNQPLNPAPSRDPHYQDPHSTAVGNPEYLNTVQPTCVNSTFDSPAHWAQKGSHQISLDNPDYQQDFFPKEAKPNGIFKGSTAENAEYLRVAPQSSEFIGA
# Outline: (§1)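 After 48 h treatment, cells were scraped and lysed in 1% SDS, 50 mM Tris-HCl pH 8.0, 10 mM EDTA with protease and phosphatase inhibitors. Lysates sonicated, protein measured by BCA, equal amounts run on SDS-PAGE and blotted to nitrocellulose. Primary antibodies (EGFR, c-Met, S473-Akt, Akt, GAPDH) used at 1:1000 overnight at 4 °C, HRP secondaries at 1:5000, ECL detection.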
# [3] = target: Hepatocyte growth factor receptor (Homo sapiens) (UniProt P08581); assay: Induction of c-MET degradation in human MDA-MB-231 cells assessed as reduction in c-Met expression incubated for 48 hrs by immunoblot analysis; type: cell-based; outline: as §1
# Hepatocyte growth factor receptor (Homo sapiens), sequence (P08581 whole entry): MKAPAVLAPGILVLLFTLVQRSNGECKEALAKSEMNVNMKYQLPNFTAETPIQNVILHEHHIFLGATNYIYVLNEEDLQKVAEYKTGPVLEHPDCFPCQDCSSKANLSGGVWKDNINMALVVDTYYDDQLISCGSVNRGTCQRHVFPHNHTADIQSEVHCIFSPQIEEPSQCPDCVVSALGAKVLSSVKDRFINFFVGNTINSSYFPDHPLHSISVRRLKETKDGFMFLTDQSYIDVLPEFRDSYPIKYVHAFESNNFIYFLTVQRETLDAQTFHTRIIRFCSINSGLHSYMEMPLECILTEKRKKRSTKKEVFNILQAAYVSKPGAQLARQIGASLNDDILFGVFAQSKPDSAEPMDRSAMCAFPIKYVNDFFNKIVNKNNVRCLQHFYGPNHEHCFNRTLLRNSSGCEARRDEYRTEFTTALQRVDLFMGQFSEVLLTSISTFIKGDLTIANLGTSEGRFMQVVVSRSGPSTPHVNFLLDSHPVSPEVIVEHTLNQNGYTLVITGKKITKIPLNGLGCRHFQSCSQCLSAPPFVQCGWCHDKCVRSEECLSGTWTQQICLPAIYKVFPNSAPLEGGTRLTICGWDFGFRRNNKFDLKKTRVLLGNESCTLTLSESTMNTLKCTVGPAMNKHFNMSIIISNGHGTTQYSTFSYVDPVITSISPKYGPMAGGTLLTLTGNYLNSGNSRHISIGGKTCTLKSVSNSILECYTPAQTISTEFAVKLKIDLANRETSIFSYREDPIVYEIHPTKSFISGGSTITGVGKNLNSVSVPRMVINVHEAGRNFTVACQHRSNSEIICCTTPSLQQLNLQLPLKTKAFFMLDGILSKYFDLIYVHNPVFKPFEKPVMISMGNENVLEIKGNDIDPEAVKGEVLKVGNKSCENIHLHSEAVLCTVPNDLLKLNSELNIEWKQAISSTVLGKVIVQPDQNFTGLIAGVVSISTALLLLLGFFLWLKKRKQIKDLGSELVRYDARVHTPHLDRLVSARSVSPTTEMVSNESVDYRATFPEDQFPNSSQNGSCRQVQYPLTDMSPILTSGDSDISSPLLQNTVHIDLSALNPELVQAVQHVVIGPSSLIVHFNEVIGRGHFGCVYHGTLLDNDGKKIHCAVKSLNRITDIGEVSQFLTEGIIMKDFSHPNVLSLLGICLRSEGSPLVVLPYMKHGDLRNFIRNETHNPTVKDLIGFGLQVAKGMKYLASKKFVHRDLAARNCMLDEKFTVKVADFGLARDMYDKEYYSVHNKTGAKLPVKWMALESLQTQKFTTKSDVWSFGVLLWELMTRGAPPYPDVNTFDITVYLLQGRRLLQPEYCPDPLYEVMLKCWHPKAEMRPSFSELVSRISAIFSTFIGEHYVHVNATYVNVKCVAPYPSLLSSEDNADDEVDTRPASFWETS
# [4] = test system: NCI-H1975; assay: Growth inhibition of human NCI-H1975 cells incubated for 3 days by CellTiter 96 aqueous nonradioactive cell proliferation assay; type: functional; conditions: NCI-H1975, 72 h
# [5] = test system: MDA-MB-231; assay: Growth inhibition of human MDA-MB-231 cells incubated for 3 days by CellTiter 96 aqueous nonradioactive cell proliferation assay; type: functional; conditions: MDA-MB-231, 72 h
# [6] = test system: PC-9; assay: Antiproliferative activity against human PC9 cells harbouring EGFR delE746-A750 mutant assessed as reduction in cell viability incubated for 72 hrs by MTT assay; type: functional, cell-based; conditions: PC-9, 72 h
# [7] = test system: CL97; assay: Antiproliferative activity against human CL97 cells harbouring EGFR G719A/T790M mutant assessed as reduction in cell viability incubated for 72 hrs by MTT assay; type: functional, cell-based; conditions: CL97, 72 h
# [8] = test system: NCI-H1975; assay: Antiproliferative activity against human NCI-H1975 cells harbouring EGFR L858R/T790M double mutant assessed as reduction in cell viability incubated for 72 hrs by MTT assay; type: functional, cell-based; conditions: NCI-H1975, 72 h
# [9] = Antiproliferative activity against human CL68 cells harbouring EGFR delE746-A750/T790M mutant assessed as reduction in cell viability incubated for 72 hrs by MTT assay; type: functional, cell-based
# [10] = test system: A549; assay: Antiproliferative activity against wild type human A549 cells assessed as reduction in cell viability incubated for 72 hrs by MTT assay; type: functional, cell-based; conditions: A549, 72 h
SMILES,IC50 [1] [µM],further results
CC(=O)Nc1ccc(NC(=O)Nc2cccc(-c3nc(-c4ccc(NC(=O)c5cccnc5)cc4Cl)no3)c2)cc1Cl,> 10,
COc1cc(NC(=O)c2cccnc2)ccc1-c1noc(-c2cccc(NS(=O)(=O)c3ccc(NC(C)=O)cc3)c2)n1,> 10,
O=C(Nc1ccc(-c2noc(-c3cccc(NS(=O)(=O)c4cccc(Cl)c4)c3)n2)c(Cl)c1)c1cccnc1,> 10,
O=C(Nc1ccc(-c2noc(-c3cccc(NS(=O)(=O)c4ccc(NC(=O)N5CCCCC5)cc4)c3)n2)c(Cl)c1)c1cccnc1,> 10,
O=C(Nc1ccc(Cl)cc1)Nc1cccc(-c2nc(-c3ccc(NC(=O)c4cccnc4)cc3Cl)no2)c1,> 10,
CC(C)c1cc(C(=O)N2CCc3sccc3C2)c(O)cc1O,,GI50 [4]: 1.67 µM; GI50 [5]: 0.478 µM
CC(=O)Nc1ccc(S(=O)(=O)Nc2cccc(-c3nc(-c4ccc(NC(=O)c5cccnc5)cc4Cl)no3)c2)cc1C,> 10,
O=C(Nc1ccc(-c2noc(-c3cccc(NS(=O)(=O)c4ccccc4)c3)n2)c(Cl)c1)c1cccnc1,> 10,
C#Cc1cccc(Nc2ncnc3cc(OCCOC)c(OCCOC)cc23)c1 [ERLOTINIB],,IC50 [6]: 0.1 µM; IC50 [7]: > 20 µM; IC50 [8]: 10 µM; IC50 [9]: 5 µM
NS(=O)(=O)c1ccc(NC(=O)Nc2cccc(-c3nc(-c4ccc(NC(=O)c5cccnc5)cc4Cl)no3)c2)cc1,> 10,
COc1cc(-c2noc(-c3cccc(NS(=O)(=O)c4ccc(NC(C)=O)cc4)c3)n2)ccc1NC(=O)c1cccnc1,> 10,
C#Cc1cccc(NC(=O)Nc2cccc(-c3nc(-c4ccc(NC(=O)c5cccnc5)cc4Cl)no3)c2)c1,> 10,
O=C(Nc1ccc(S(=O)(=O)Nc2cccc(-c3nc(-c4ccc(NC(=O)c5cccnc5)cc4Cl)no3)c2)cc1)NC1CCCC1,> 10,
O=C(Nc1ccc(-c2noc(-c3cccc(NS(=O)(=O)c4ccc(C(F)(F)F)cc4)c3)n2)c(Cl)c1)c1cccnc1,> 10,
Cc1ccc(S(=O)(=O)Nc2cccc(-c3nc(-c4ccc(NC(=O)c5cccnc5)cc4Cl)no3)c2)cc1,> 10,
O=C(Nc1cccc(-c2nc(-c3ccc(NC(=O)c4cccnc4)cc3Cl)no2)c1)c1ccccc1,12.8,
CC(=O)Nc1ccc(S(=O)(=O)Nc2cccc(-c3nc(-c4ccc(NC(=O)c5cccnc5)cc4C(F)(F)F)no3)c2)cc1,> 10,
NS(=O)(=O)c1ccc(S(=O)(=O)Nc2cccc(-c3nc(-c4ccc(NC(=O)c5cccnc5)cc4Cl)no3)c2)cc1,> 10,
CC(=O)Nc1ccc(NC(=O)Nc2cccc(-c3nc(-c4ccc(NC(=O)c5cccnc5)cc4Cl)no3)c2)cc1,> 10,
COc1cccc(S(=O)(=O)Nc2cccc(-c3nc(-c4ccc(NC(=O)c5cccnc5)cc4Cl)no3)c2)c1,> 10,
CC(=O)Nc1ccc(S(=O)(=O)Nc2cccc(-c3nc(-c4ccc(NC(=O)c5cccnc5)c(C(F)(F)F)c4)no3)c2)cc1,> 10,
CC(=O)Nc1ccc(S(=O)(=O)Nc2cccc(-c3nc(-c4ccc(NC(=O)c5cccnc5)cc4Cl)no3)c2)cc1Cl,> 10,
C#Cc1ccc(NC(=O)Nc2cccc(-c3nc(-c4ccc(NC(=O)c5cccnc5)cc4Cl)no3)c2)cc1,> 10,
O=C(Nc1ccccc1)Nc1cccc(-c2nc(-c3ccc(NC(=O)c4cccnc4)cc3Cl)no2)c1,> 10,
CN(C)C/C=C/C(=O)Nc1cc2c(Nc3ccc(F)c(Cl)c3)ncnc2cc1O[C@H]1CCOC1 [AFATINIB],,IC50 [6]: < 0.01 µM; IC50 [7]: 0.1 µM; IC50 [8]: 1 µM; IC50 [9]: 0.1 µM; IC50 [10]: 5 to 10 µM
CS(=O)(=O)Nc1cccc(NC(=O)Nc2cccc(-c3nc(-c4ccc(NC(=O)c5cccnc5)cc4Cl)no3)c2)c1,> 10,
O=C(Nc1ccc(-c2noc(-c3cccc(NS(=O)(=O)c4ccc(NC(=O)N5CCOCC5)cc4)c3)n2)c(Cl)c1)c1cccnc1,> 10,

# More lines, in order of falling IC50 [1], values ahead:
IC50 [1] [µM],SMILES,further results
8.9,NS(=O)(=O)Nc1ccc(NC(=O)Nc2cccc(-c3nc(-c4ccc(NC(=O)c5cccnc5)cc4Cl)no3)c2)cc1,
8.7,CCN(CC)C(=O)Nc1ccc(S(=O)(=O)Nc2cccc(-c3nc(-c4ccc(NC(=O)c5cccnc5)cc4Cl)no3)c2)cc1,
6.7,COc1cccc(NC(=O)Nc2cccc(-c3nc(-c4ccc(NC(=O)c5cccnc5)cc4Cl)no3)c2)c1,
5.8,O=C(Nc1ccc(-c2noc(-c3cccc(NS(=O)(=O)c4ccc(NC(=O)N5CCCC5)cc4)c3)n2)c(Cl)c1)c1cccnc1,
5.2,CC(=O)Nc1ccc(S(=O)(=O)Nc2cccc(-c3nc(-c4ccc(NC(=O)c5cccnc5)cc4)no3)c2)cc1,
4.5,CC(=O)Nc1ccc(S(=O)(=O)Nc2cccc(-c3nc(-c4ccc(NC(=O)c5cccnc5)c(Cl)c4)no3)c2)cc1,
3.5,Cc1ccc(NC(=O)Nc2cccc(-c3nc(-c4ccc(NC(=O)c5cccnc5)cc4Cl)no3)c2)cc1,
3.4,NC(=O)Nc1ccc(NC(=O)Nc2cccc(-c3nc(-c4ccc(NC(=O)c5cccnc5)cc4Cl)no3)c2)cc1C(F)(F)F,
3.1,CCNC(=O)Nc1ccc(S(=O)(=O)Nc2cccc(-c3nc(-c4ccc(NC(=O)c5cccnc5)cc4Cl)no3)c2)cc1,
3,COc1ccc(NC(=O)Nc2cccc(-c3nc(-c4ccc(NC(=O)c5cccnc5)cc4Cl)no3)c2)cc1,
2.9,O=C(Nc1cccc(-c2nc(-c3ccc(NC(=O)c4cccnc4)cc3Cl)no2)c1)Nc1ccc(NC(=O)c2cccs2)c(C(F)(F)F)c1,
2.8,NC(=O)Nc1ccc(S(=O)(=O)Nc2cccc(-c3nc(-c4ccc(NC(=O)c5cccnc5)cc4Cl)no3)c2)cc1,
2.5,CC(=O)Nc1ccc(S(=O)(=O)Nc2cccc(-c3nc(-c4ccc(NC(=O)c5cccnc5)cc4Cl)no3)c2)cc1,
1.9,O=C(Nc1cccc(-c2nc(-c3ccc(NC(=O)c4cccnc4)cc3Cl)no2)c1)Nc1ccc(Cl)c(C(F)(F)F)c1,
1.9,O=C(Nc1cccc(-c2nc(-c3ccc(NC(=O)c4cccnc4)cc3Cl)no2)c1)Nc1cccc(C(F)(F)F)c1,Activity [2]: inactive; Activity [3]: Active
1.9,O=C(Nc1cccc(-c2nc(-c3ccc(NC(=O)c4cccnc4)cc3Cl)no2)c1)Nc1cc(C(F)(F)F)cc(C(F)(F)F)c1,
1.7,COc1ccc(NC(=O)Nc2cccc(-c3nc(-c4ccc(NC(=O)c5cccnc5)cc4Cl)no3)c2)cc1C(F)(F)F,Activity [2]: inactive; Activity [3]: Active
1.3,CNC(=O)Nc1ccc(S(=O)(=O)Nc2cccc(-c3nc(-c4ccc(NC(=O)c5cccnc5)cc4Cl)no3)c2)cc1,
1,CC(=O)Nc1ccc(NC(=O)Nc2cccc(-c3nc(-c4ccc(NC(=O)c5cccnc5)cc4Cl)no3)c2)cc1Br,
0.7,CS(=O)(=O)Nc1ccc(NC(=O)Nc2cccc(-c3nc(-c4ccc(NC(=O)c5cccnc5)cc4Cl)no3)c2)cc1C(F)(F)F,
0.7,CS(=O)(=O)Nc1ccc(NC(=O)Nc2cccc(-c3nc(-c4ccc(NC(=O)c5cccnc5)cc4Cl)no3)c2)cc1Br,
0.6,CS(=O)(=O)Nc1ccc(NC(=O)Nc2cccc(-c3nc(-c4ccc(NC(=O)c5cccnc5)cc4Cl)no3)c2)cc1,Activity [2]: inactive; Activity [3]: Active
0.6,CS(=O)(=O)Nc1ccc(NC(=O)Nc2cccc(-c3nc(-c4ccc(NC(=O)c5cccnc5)cc4Cl)no3)c2)cc1Cl,Activity [2]: inactive; Activity [3]: Active
0.3,O=C(Nc1ccc(NS(=O)(=O)C2CC2)cc1)Nc1cccc(-c2nc(-c3ccc(NC(=O)c4cccnc4)cc3Cl)no2)c1,Activity [2]: Active; Activity [3]: Active
0.3,O=C(Nc1cccc(-c2nc(-c3ccc(NC(=O)c4cccnc4)cc3Cl)no2)c1)Nc1ccc(NC(=O)C2CCCC2)c(C(F)(F)F)c1,Activity [2]: Active; Activity [3]: Active
